Converted amounts (≈) assume the structure as drawn.
Assays:
[1] = test system: Saccharomyces cerevisiae; assay: Inhibition of Saccharomyces cerevisiae RS321 expressing Rad52.erg6.top1 by agar diffusion assay; format: functional
[2] = test system: Saccharomyces cerevisiae; assay: Inhibition of Saccharomyces cerevisiae RS188 expressing wild type erg6 by agar diffusion assay; format: functional, organism-based
[3] = test system: Saccharomyces cerevisiae; assay: Inhibition of pRAD52 recombination repair gene/topoisomerase 1 deficient Saccharomyces cerevisiae RS321N carrying pRAD52 in glucose medium by microtiter plate assay; format: functional, organism-based
Procedure, shortened: (§1)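 Yeast in minimal medium with galactose or glucose at 2% final. Samples are dissolved in 10% DMSO at 10× final concentration and added 1:10 to the cell suspension in triplicate, with 10% DMSO wells as controls. Plates are incubated at 30 °C in high humidity for 48-72 h and read when control growth reaches OD 0.15-0.25. Inhibition = 1 − (ODtest − ODblank)/(ODplate median − ODblank); IC50 in µg/mL.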

[4] = test system: Saccharomyces cerevisiae; assay: Inhibition of Saccharomyces cerevisiae RS322 expressing Rad52.erg6 by agar diffusion assay; format: functional
[5] = test system: Saccharomyces cerevisiae; assay: Inhibition of pRAD52 recombination repair gene/topoisomerase 1 deficient Saccharomyces cerevisiae RS321N carrying pRAD52 in galactose medium by microtiter plate assay; format: functional, organism-based; procedure, shortened: as §1
[6] = test system: Saccharomyces cerevisiae; assay: Inhibition of Saccharomyces cerevisiae RS321NYCp50 in galactose medium by microtiter plate assay; format: functional, organism-based; procedure, shortened: as §1
[7] = test system: A549; assay: Cytotoxicity against human A549 cells by XTT assay; format: functional, cell-based
[8] = test system: HeLa; assay: Cytotoxicity against human HeLa cells by XTT assay; format: functional, cell-based

SMILES | IC12 [1] [µg/mL] | IC12 [2] [µg/mL] | IC50 [3] [µg/mL] | IC12 [4] [µg/mL] | IC50 [5] [µg/mL] | IC50 [6] [µg/mL] | IC50 [7] [µg/mL] | IC50 [8] [µg/mL]
COc1ccc(/C=C\c2cc(OC)c(OC)c(OC)c2)c(O)c1O [COMBRETASTATIN A-1] | 2.2 | 80.1 | 18 | 33.5 | 53 | 1.8 (≈ 5.42 µM) |  | 
COc1ccc(/C=C\c2cc(OC)c(OC)c(OC)c2)c(O[C@H]2O[C@@H](CO)[C@H](O)[C@@H](O)[C@@H]2O)c1O |  |  | 3 |  | > 100 | 13 (≈ 26.3 µM) | 7 (≈ 14.2 µM) | 1.5 (≈ 3.03 µM)
COc1ccc(CCc2cc(OC)c(OC)c(OC)c2)c(O[C@H]2O[C@@H](CO)[C@H](O)[C@@H](O)[C@@H]2O)c1O | > 100 | > 100 | > 100 | > 100 | > 100 | 25 (≈ 50.4 µM) |  | 

Reference: ChEMBL document CHEMBL1154561, “Bioactive compounds from Combretum erythrophyllum” (J Nat Prod, 2000)
